Test results taken from ChEMBL document CHEMBL4765436, “Discovery, structure-activity relationship study and biological evaluation of 2-thioureidothiophene-3-carboxylates as a novel class of C-X-C chemokine receptor 2 (CXCR2) antagonists” (Eur J Med Chem, 2020).
Active and inactive are the calls of the source. The rule behind the calls is not given here.

What was measured:
[1] = target: T1, C-X-C chemokine receptor type 2 (Homo sapiens, UniProt P25025); assay: (§1) Antagonist activity at CXCR2 (unknown origin) expressed in U2OS cells cotransfected with beta-arrestin/TEV protease fusion protein and beta-lactamase assessed as inhibition of CXCL8-induced beta arrestin2 recruitment preincubated for 30 mins followed by CXCL8 stimulation and measured after 5 hrs by FRET based fluorescence/Tango assay; type: cell-based
T1 sequence (P25025 whole entry): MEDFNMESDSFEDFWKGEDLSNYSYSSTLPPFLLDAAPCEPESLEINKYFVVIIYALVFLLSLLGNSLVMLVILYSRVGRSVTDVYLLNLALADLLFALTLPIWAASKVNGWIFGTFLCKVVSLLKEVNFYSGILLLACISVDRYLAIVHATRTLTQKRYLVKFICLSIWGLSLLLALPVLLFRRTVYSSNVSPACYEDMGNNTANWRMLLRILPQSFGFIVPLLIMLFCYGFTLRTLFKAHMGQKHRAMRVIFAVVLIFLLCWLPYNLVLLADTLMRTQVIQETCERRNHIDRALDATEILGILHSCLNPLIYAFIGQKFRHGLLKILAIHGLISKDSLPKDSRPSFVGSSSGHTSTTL

Translocator protein [2] = target: T2, Translocator protein (Homo sapiens, UniProt P30536); assay: Inhibition of PBR (unknown origin) at 10 uM by radioligand binding assay relative to control
T2 sequence (P30536 whole entry): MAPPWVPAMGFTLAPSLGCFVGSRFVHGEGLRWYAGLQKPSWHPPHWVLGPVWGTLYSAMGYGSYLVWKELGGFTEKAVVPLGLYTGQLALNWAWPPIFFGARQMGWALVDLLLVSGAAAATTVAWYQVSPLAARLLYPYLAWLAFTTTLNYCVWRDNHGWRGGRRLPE
Outline: (§2)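 Primary radioligand binding screen across 50 GPCRs at a single concentration of 10 μM. Compounds with ≥50% inhibition went on to secondary binding.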

[3] = target: T3, 5-hydroxytryptamine receptor 2B (Homo sapiens, UniProt P41595); assay: Inhibition of 5-HT2B (unknown origin) at 10 uM by radioligand binding assay relative to control; outline: as §2
T3 sequence (P41595 whole entry): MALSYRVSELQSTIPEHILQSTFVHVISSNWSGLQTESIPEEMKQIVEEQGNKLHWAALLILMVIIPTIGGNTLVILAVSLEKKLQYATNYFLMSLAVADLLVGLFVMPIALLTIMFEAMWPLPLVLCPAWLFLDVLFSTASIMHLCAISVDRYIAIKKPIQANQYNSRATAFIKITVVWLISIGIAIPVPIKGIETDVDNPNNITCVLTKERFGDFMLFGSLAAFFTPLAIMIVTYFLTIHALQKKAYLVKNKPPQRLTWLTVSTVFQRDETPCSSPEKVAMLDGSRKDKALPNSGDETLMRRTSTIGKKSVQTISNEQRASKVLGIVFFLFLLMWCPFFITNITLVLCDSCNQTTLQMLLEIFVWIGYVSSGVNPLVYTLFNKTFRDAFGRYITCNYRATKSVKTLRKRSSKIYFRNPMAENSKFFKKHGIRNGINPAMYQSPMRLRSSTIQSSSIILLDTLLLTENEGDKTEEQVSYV

[4] = target: T4, Alpha-2A adrenergic receptor (Homo sapiens) (UniProt P08913); assay: Inhibition of alpha 2a-adrenergic receptor (unknown origin) at 10 uM by radioligand binding assay relative to control; outline: as §2
T4 sequence (whole entry): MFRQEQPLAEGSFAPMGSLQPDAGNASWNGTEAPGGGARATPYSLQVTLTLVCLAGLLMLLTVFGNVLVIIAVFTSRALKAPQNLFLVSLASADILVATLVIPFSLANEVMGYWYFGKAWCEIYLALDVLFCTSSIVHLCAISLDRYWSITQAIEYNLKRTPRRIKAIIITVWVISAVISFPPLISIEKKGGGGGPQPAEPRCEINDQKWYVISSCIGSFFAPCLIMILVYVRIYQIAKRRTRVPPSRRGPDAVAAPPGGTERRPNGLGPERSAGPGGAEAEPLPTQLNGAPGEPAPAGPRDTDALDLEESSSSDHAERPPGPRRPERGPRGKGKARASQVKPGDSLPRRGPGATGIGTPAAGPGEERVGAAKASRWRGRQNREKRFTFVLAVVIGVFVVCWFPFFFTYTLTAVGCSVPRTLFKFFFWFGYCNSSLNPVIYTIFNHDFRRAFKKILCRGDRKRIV

Translocator protein [5] = target: T2, Translocator protein; assay: Inhibition of PBR (unknown origin) by radioligand binding assay
Outline: (§3)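 Secondary radioligand binding assay determining equilibrium binding affinity (Ki).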

[6] = target: T3, 5-hydroxytryptamine receptor 2B; assay: Inhibition of 5-HT2B (unknown origin) by radioligand binding assay; outline: as §3
[7] = target: T5, Alpha-2A adrenergic receptor (Homo sapiens, UniProt P08913); assay: Inhibition of alpha 2a-adrenergic receptor (unknown origin) by radioligand binding assay; outline: as §3
T5 sequence (P08913 whole entry): T4 sequence (whole entry)

SK-OV-3 [8] = assay: Inhibition of colony formation in human SK-OV-3 cells at 8.9 to 20 uM incubated for 7 to 10 days in presence of doxorubicin by crystal violet staining based assay; type: functional, cell-based; conditions: dose 8.9-20 µM, time 7-10 day
Outline: (§4)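 Colony formation: cells were seeded at 300/well, attached overnight, then treated with compounds for 7-10 days until colonies formed in DMSO wells. Colonies were stained with 0.05% crystal violet for 30 min and washed with water.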

[9] = target: C-X-C chemokine receptor type 4 (Homo sapiens, UniProt P61073); assay: Antagonist activity at CXCR4 (unknown origin) expressed in U2OS cells cotransfected with beta-arrestin/TEV protease fusion protein and beta-lactamase assessed as inhibition of SDF1-alpha-induced beta arrestin2 recruitment preincubated for 30 mins followed by SDF1-alpha stimulation and measured after 5 hrs by FRET based fluorescence/Tango assay
C-X-C chemokine receptor type 4, sequence (P61073 whole entry, the tested form may be a part): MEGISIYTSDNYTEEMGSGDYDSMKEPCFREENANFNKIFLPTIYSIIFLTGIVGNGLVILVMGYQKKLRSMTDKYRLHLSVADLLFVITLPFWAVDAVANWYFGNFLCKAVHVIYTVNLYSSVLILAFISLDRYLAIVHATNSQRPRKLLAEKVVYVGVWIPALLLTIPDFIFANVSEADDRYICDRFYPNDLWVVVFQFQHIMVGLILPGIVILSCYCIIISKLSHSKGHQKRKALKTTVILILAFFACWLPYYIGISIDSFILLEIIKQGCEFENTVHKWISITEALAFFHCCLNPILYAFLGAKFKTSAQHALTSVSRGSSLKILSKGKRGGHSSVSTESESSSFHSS

[10] = target: T1, C-X-C chemokine receptor type 2; assay: Inhibition of CXCR2 (unknown origin) expressed in HEK293T cells cotransfected with GFP-p22F assessed as reduction in IL-8-induced cAMP incubated for 10 mins followed by IL-8 stimulation and measured after 10 mins by luminescence based assay; type: functional, cell-based
Outline: (§5)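 293T-CXCR2-GFP-p22F cells express a cAMP-sensitive firefly luciferase. They were seeded at 30000 cells/well overnight in CO2-independent medium with 10% FBS, then incubated with 1% cAMP reagent for 2 h at 37 °C. Cells were pretreated with compound for 10 min, given CXCL8 (50 nM) for 10 min, then stimulated with forskolin (50 μM) until maximal signal (~80 min). Luminescence read-out.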

[11] = target: T6, C-X-C chemokine receptor type 2 (Homo sapiens) (UniProt P25025); assay: Antagonist activity at CXCR2 (unknown origin) expressed in HEK293T cells cotransfected with GFP and p22F assessed as inhibition of CXCL8-reduced cAMP production at 10 uM incubated for 10 mins followed by CXCL8 stimulation and measured after 10 mins by luminescence based assay; type: functional, cell-based; conditions: time 20.0 min; outline: as §5
T6 sequence (whole entry): T1 sequence (P25025 whole entry)

[12] = target: T6, C-X-C chemokine receptor type 2 (Homo sapiens); assay: Antagonist activity at CXCR2 (unknown origin) expressed in HEK293T cells cotransfected with GFP and p22F assessed as inhibition of […] at 30 uM incubated at 37 degC for 30 min and at room temperature for 30 min by fluorescence based assay; type: functional, cell-based; conditions: time 60.0 min
Outline: (§6)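 293T-CXCR2-GFP cells were seeded at 30000 cells/well and loaded next day with Fluo-4 NW dye plus probenecid ([…] final). Loading was 30 min at 37 °C, then 30 min at room temperature, protected from light. Compound and CXCL8 (300 nM, by injector) were added. Fluorescence was read immediately (ex 490/em 535 nm) and normalized to the pre-stimulation baseline.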

[13] = target: T6, C-X-C chemokine receptor type 2 (Homo sapiens); assay: Antagonist activity at CXCR2 (unknown origin) expressed in HEK293T cells cotransfected with GFP assessed as inhibition of CXCL8-induced ERK1/2 phosphorylation pretreated at 10 to 30 uM followed by treated with CXCL8 by immunoblot assay; type: cell-based; conditions: dose 10-30 µM
Outline: (§7)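 293T-CXCR2-GFP cells (5 x 10^5/well) were attached overnight, treated with compounds and lysed in RIPA buffer with protease/phosphatase inhibitors. Lysates were normalized by BCA and resolved on 10% SDS-PAGE. Blots were probed overnight at 4 °C with antibodies (1:500-1:1000) to p-ERK1/2, p-JNK, p-cJUN or p-p38, then with a fluorescent secondary antibody, and imaged by infrared imaging.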

[14] = target: T6, C-X-C chemokine receptor type 2 (Homo sapiens); assay: Antagonist activity at CXCR2 (unknown origin) expressed in HEK293T cells cotransfected with GFP and p22F assessed as inhibition of CXCL8-reduced cAMP production at 5 uM incubated for 10 mins followed by CXCL8 stimulation and measured after 10 mins by luminescence based assay; type: functional, cell-based; conditions: filed as antagonist, time 20.0 min; outline: as §5
[15] = target: T6, C-X-C chemokine receptor type 2 (Homo sapiens); assay: Antagonist activity at CXCR2 (unknown origin) expressed in HEK293T cells cotransfected with GFP and p22F assessed as inhibition of […] at 15 uM incubated at 37 degC for 30 min and at room temperature for 30 min by fluorescence based assay; type: functional, cell-based; conditions: filed as antagonist, time 60.0 min; outline: as §6
[16] = target: T6, C-X-C chemokine receptor type 2 (Homo sapiens); assay: Antagonist activity at CXCR2 (unknown origin) expressed in HEK293T cells cotransfected with GFP assessed as inhibition of CXCL8-induced ERK1/2 phosphorylation pretreated at 10 uM followed by treated with CXCL8 by immunoblot assay; type: cell-based; conditions: filed as antagonist; outline: as §7
[17] = target: T6, C-X-C chemokine receptor type 2 (Homo sapiens); assay: Antagonist activity at CXCR2 (unknown origin) expressed in HEK293T cells cotransfected with GFP assessed as inhibition of CXCL8-induced p38 phosphorylation at 10 uM post CXCL8 treatment by immunoblot assay; type: cell-based; outline: as §7
[18] = target: T6, C-X-C chemokine receptor type 2 (Homo sapiens); assay: Antagonist activity at CXCR2 (unknown origin) expressed in HEK293T cells cotransfected with GFP assessed as inhibition of CXCL8-induced JNK phosphorylation at 10 uM post CXCL8 treatment by immunoblot assay; type: cell-based; outline: as §7
[19] = target: T6, C-X-C chemokine receptor type 2 (Homo sapiens); assay: Antagonist activity at CXCR2 (unknown origin) expressed in HEK293T cells cotransfected with GFP assessed as inhibition of CXCL8-induced cJUN phosphorylation at 10 uM post CXCL8 treatment by immunoblot assay; type: cell-based; outline: as §7
[20] = target: T6, C-X-C chemokine receptor type 2 (Homo sapiens); assay: Antagonist activity at CXCR2 (unknown origin) expressed in HEK293T cells cotransfected with GFP assessed as inhibition of CXCL8-induced AKT phosphorylation at 10 uM post CXCL8 treatment by immunoblot assay; type: cell-based
U2OS = assay: Antimigratory activity against human U2OS cells overexpressing CXCR2/bla assessed as reduction in CXCL8-mediated wound closure at 10 uM incubated for 20 mins followed by CXCL8 stimulation and measured after 24 hrs by Giemsa staining based scratch wound healing assay; type: functional, cell-based; conditions: time 24.3 hrs
Outline: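 CXCR2-bla U2OS cells were seeded at 35000/well in DMEM with 1% FBS overnight and scratched with a pipette tip. Compounds (10 μM) were added for 20 min, then CXCL8 (60 nM) for 24 h; unstimulated wells served as control. Cells were methanol-fixed, Giemsa-stained and imaged by transmitted light. Two independent experiments were run in duplicate.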

[21] = target: T6, C-X-C chemokine receptor type 2 (Homo sapiens); assay: Antagonist activity at CXCR2 (unknown origin) expressed in HEK293T cells cotransfected with GFP assessed as inhibition of CXCL8-induced p38 phosphorylation at 10 to 30 uM post CXCL8 treatment by immunoblot assay; type: cell-based; conditions: dose 10-30 µM; outline: as §7
[22] = target: T6, C-X-C chemokine receptor type 2 (Homo sapiens); assay: Antagonist activity at CXCR2 (unknown origin) expressed in HEK293T cells cotransfected with GFP assessed as inhibition of CXCL8-induced JNK phosphorylation at 10 to 30 uM post CXCL8 treatment by immunoblot assay; type: cell-based; conditions: dose 10-30 µM; outline: as §7
[23] = target: T6, C-X-C chemokine receptor type 2 (Homo sapiens); assay: Antagonist activity at CXCR2 (unknown origin) expressed in HEK293T cells cotransfected with GFP assessed as inhibition of CXCL8-induced cJUN phosphorylation at 10 to 30 uM post CXCL8 treatment by immunoblot assay; type: cell-based; conditions: dose 10-30 µM; outline: as §7
[24] = target: T6, C-X-C chemokine receptor type 2 (Homo sapiens); assay: Antagonist activity at CXCR2 (unknown origin) expressed in HEK293T cells cotransfected with GFP assessed as inhibition of CXCL8-induced AKT phosphorylation at 10 to 30 uM post CXCL8 treatment by immunoblot assay; type: cell-based; conditions: dose 10-30 µM
[25] = target: T6, C-X-C chemokine receptor type 2 (Homo sapiens); assay: as §1, with “recruitment at 10 uM” for “recruitment”, “assay relative to control” for “assay”; type: cell-based
Outline: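 Tango assay: CXCR2-bla or CXCR4-bla U2OS cells were seeded at 11000/well for 24 h in DMEM with 1% dialyzed FBS. Cells were pretreated with inhibitor for 30 min, then given CXCL8 (12 nM; CXCR2) or SDF-1α (60 nM; CXCR4) for 5 h at 37 °C. […] IC50 is the mean±SD of ≥3 independent experiments.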

SK-OV-3 [26] = assay: Inhibition of colony formation in human SK-OV-3 cells at 38 nM incubated for 7 to 10 days by crystal violet staining based assay; type: functional, cell-based; conditions: time 7-10 day; outline: as §4

`CC1COCc2sc(NC(=S)Nc3ccccc3)c(C(=O)OC(C)(C)C)c21` (centres undefined) was tested, and the IC50 [1] was 1.7 µM, the inhibition (Translocator protein [2]) was 63.1% and the inhibition [3] was 58%. For the same compound, the inhibition [4] was 55.2%, the Ki (Translocator protein [5]) was 4 µM and the Ki [6] was > 10 µM. For the same compound, the Ki [7] was > 10 µM, the inhibition (SK-OV-3 [8]) was “Active” and the IC50 [9] was > 15 µM.

`CSc1nnc2n(-c3ccccc3)c(=O)c3c4c(sc3n12)CCC[C@H]4C` was tested, and the IC50 [10] was 7.79 µM, the Activity ([11]; filed as antagonist) was “Active” and the Activity [12] was “inactive”. For the same compound, the Activity [13] was “inactive”.

For `N#Cc1ccc(NC(=O)Nc2ccccc2Br)c2nn[nH]c12`, the Activity [14] was “Active”, the Activity [15] was “Active” and the Activity [16] was “Active”. The Activity [17] was “inactive”, the Activity [18] was “inactive” and the Activity [19] was “inactive”. The Activity [20] was “inactive” and the inhibition (U2OS) was “Active”.

`CC(C)(C)OC(=O)c1c(NC(=S)Nc2ccc(F)cc2)sc2c1CCOC2` was tested, and the IC50 [1] was 1.1 µM, the Activity [11] was “inactive” and the Activity [12] was “inactive”. The Activity ([13]; filed as antagonist) was “Active”, the Activity [21] was “inactive” and the Activity [22] was “inactive”. The Activity [23] was “inactive”, the Activity [24] was “inactive” and the inhibition (U2OS) was “Active”. The inhibition (SK-OV-3 [8]) was “Active”, the inhibition [25] was 87% and the IC50 [9] was > 30 µM.

`COc1cccc2c1C(=O)c1c(O)c3c(c(O)c1C2=O)C[C@@](O)(C(=O)CO)C[C@@H]3O[C@H]1C[C@H](N)[C@H](O)[C@H](C)O1` was tested, and the inhibition (SK-OV-3 [26]) was “inactive”.
